Shown are actives, neighbours in structure and some others; about 1.5% of the full set was active somewhere.
APJ antag: APJ receptor antagonism; P35414; CHO-K1 APJ beta-arrestin complementation, luminescence; inhibition, % at 20 µM; 0.32% of 330,000 active; AID 2521;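 active = inhibition above about 40% at 20 µM, limit read from the data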;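 note: cells challenged with 10 nM apelin-13 agonist together with compound; plate controls were apelin-13 plus DMSO wells for no effect and DMSO wells lacking apelin-13 for full effect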
EBI2 block: blocks human EBI2 receptor beta-arrestin signaling; P32249; EBI2 beta-arrestin recruitment, luminescence, 7a,25-OHC stimulated; inhibition, % at 5 µM; 0.81% of 360,000 active; AID 651636; in the data active = inhibition above about 38%;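 note: enzyme fragment complementation signal reports receptor beta-arrestin coupling in cells; 0% = agonist plus DMSO wells and 100% = wells without agonist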
CCR6 antag: blocks CCL20-driven beta-arrestin recruitment at human CCR6; 0.49% of 340,000 active; CHO-K1 CCR6 PathHunter beta-arrestin, luminescence, CCL20-stimulated; inhibition, % at 20 µM; AID 493098; P51684;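 active = compounds whose inhibition of the agonist-driven luminescence signal at 20 µM reaches about 50%, limit read from the data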;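 note: cells stimulated with CCL20 at 14 nM final; plate controls were DMSO with CCL20 for no effect and DMSO without agonist for full effect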
Target sequence (P51684 whole entry, looked up): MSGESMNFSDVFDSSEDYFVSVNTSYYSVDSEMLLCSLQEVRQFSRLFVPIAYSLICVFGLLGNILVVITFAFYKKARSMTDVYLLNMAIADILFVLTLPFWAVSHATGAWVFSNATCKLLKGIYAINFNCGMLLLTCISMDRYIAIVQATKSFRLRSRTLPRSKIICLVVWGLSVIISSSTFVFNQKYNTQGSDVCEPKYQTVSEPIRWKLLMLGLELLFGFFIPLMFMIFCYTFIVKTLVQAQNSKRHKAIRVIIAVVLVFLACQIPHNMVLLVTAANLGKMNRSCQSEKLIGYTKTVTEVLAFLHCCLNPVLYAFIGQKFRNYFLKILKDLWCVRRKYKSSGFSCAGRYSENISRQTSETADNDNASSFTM
CXCR6 block: blocks human CXCR6 beta-arrestin recruitment; CHO-K1 PathHunter CXCR6 beta-arrestin, luminescence; inhibition, % at 20 µM; 0.36% of 360,000 active; in the data active = inhibition above about 34%, passing the limit was not always enough;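 note: antagonist mode with CXCL16 agonist at 10 nM final; 0% = 10 nM CXCL16 with DMSO and 100% = unstimulated wells without agonist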
APJ ag: APJ receptor agonism; activation, % at 20 µM; CHO-K1 APJ PathHunter beta-arrestin, luminescence; 0% DMSO wells, 100% apelin; 0.11% of 330,000 active; P35414;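 active = activation more than six SD over the plate average, tested at 20 µM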;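 note: 0% = DMSO alone and 100% = apelin-13 at 10 nM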
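Assay system: CHO-K1 cells stably expressing ProLink-tagged human APJ and arrestin–beta-gal acceptor. Compound dosing: 20 µM single point, 1% DMSO. Times: 16-18 h seeding, 90 min dark compound exposure, 60 min detection. Detection: beta-gal luminescence. Evaluation: APJ–arrestin association signal. Controls: negative DMSO alone, positive Apelin-13 at 10 nM.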
EBI2 conf: EBI2 (human) antagonism, single concentration confirmation; inhibition, % at 5 µM; shares compounds with EBI2 block; EBI2 beta-arrestin luminescence, 7a,25-OHC antagonism; 29% of 2,400 active;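 active = inhibition of at least 50%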
EBI2 ag: activates EBI2, counter-screen for EBI2 antagonists | 2,400 tested, under 10 active | AID 652000 | shares compounds with EBI2 block | activation, % at 5 µM | EBI2-expressing cells, agonist mode, luminescence, 60 min; 0% vehicle, 100% 7α,25-dihydroxycholesterol control;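 active = activation of at least 50%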
bGal counter: counter-screen for EBI2 antagonists: E. coli beta-galactosidase inhibition. 1% of 2,400 active. inhibition, % at 5 µM. purified beta-galactosidase, luminescent Galacton Star, 15 min. AID 652176. shares compounds with EBI2 block;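 active = replicate-average signal at least 3 plate SD below neutral wells, shown as high inhibition, flagging enzyme-inhibiting false positives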;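 note: 0% = DMSO wells with enzyme and 100% = wells lacking enzyme; higher means stronger loss of beta-gal luminescence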
Starred values were filed as active, the others as inactive.

How did c1ccc(-c2csc(Nc3nc(N4CCOCC4)nc(N4CCOCC4)n3)n2)cc1 do in these assays?
APJ antag: 0.4; EBI2 block: 50.4*; CCR6 antag: -6.2; CXCR6 block: -2.8; APJ ag: 4.9; EBI2 conf: 37.1; EBI2 ag: -1.0; bGal counter: -9.7

Results for COc1ccccc1N1CCN(C(=O)c2cc3ccccc3[nH]2)CC1 ?
APJ antag: 4.9; EBI2 block: 73.2*; CCR6 antag: 5.0; CXCR6 block: -11.1; APJ ag: 3.0; EBI2 conf: 55.5*; EBI2 ag: 1.8; bGal counter: 4.5

How did O=CN1CCN(C(=O)c2cc3cc(Cl)ccc3[nH]2)CC1 do in these assays?
APJ antag: 8.8; EBI2 block: 58.7*; CCR6 antag: -7.1; CXCR6 block: -4.1; APJ ag: 0.0; EBI2 conf: 39.1; EBI2 ag: -2.2; bGal counter: -7.5

How did CCCCCc1c(-c2ccc(Br)cc2)ncn1CCc1ccccc1OC do in these assays?
EBI2 block: 14.8; CXCR6 block: 11.9

How did CCc1nccn1S(=O)(=O)c1ccc(Br)cc1Br do in these assays?
APJ antag: 1.2; EBI2 block: -4.2; CCR6 antag: 12.6; CXCR6 block: -0.3; APJ ag: -0.5

What do the screens show for `CC(C)OCc1ccc(C(=O)N2CCN(S(=O)(=O)c3ccc(Br)s3)CC2)cc1`?
APJ antag: -3.0; EBI2 block: 34.3; CCR6 antag: 0.3; CXCR6 block: -7.0; APJ ag: -1.8

What do the screens show for `CCN(CC)c1ccc(C(=O)OCC(=O)Nc2ccc3[nH]c(=O)[nH]c3c2)cc1`?
APJ antag: 13.5; EBI2 block: -1.7; CCR6 antag: 18.2; CXCR6 block: 2.4; APJ ag: -0.8

How did CCN(CC)c1ccc(NC(=O)COc2ccc(C)cc2)cc1 do in these assays?
APJ antag: -8.4; EBI2 block: 48.2*; CCR6 antag: 11.2; CXCR6 block: -8.4; APJ ag: 0.5; EBI2 conf: 4.8; EBI2 ag: -0.5; bGal counter: -12.6

How did COc1cccc(N2CCN(S(=O)(=O)c3ccc4c(c3)NC(=O)C(C)C(=O)N4)CC2)c1 (stereo unspecified) do in these assays?
APJ antag: -3.7; EBI2 block: -3.4; CCR6 antag: 4.1; CXCR6 block: -7.0; APJ ag: 0.1

What do the screens show for `COc1ccc(Cn2nnnc2C(c2ccccc2Cl)N2CCC(C(N)=O)CC2)cc1` (stereo unspecified)?
APJ antag: 5.8; EBI2 block: 6.8; CCR6 antag: 9.2; CXCR6 block: -2.7; APJ ag: -0.6

What do the screens show for `O=c1[nH]c(C2CCN(S(=O)(=O)/C=C/c3ccccc3)CC2)nc2c1nnn2Cc1ccc(F)cc1`?
APJ antag: 8.8; EBI2 block: 48.5*; CCR6 antag: 4.7; CXCR6 block: -2.9; APJ ag: -2.1; EBI2 conf: 33.1; EBI2 ag: 0.0; bGal counter: 7.3

What do the screens show for `COc1ccc(Nc2ccnc3ccccc23)cc1`?
APJ antag: 3.7; EBI2 block: 7.6; CCR6 antag: -6.0; CXCR6 block: -8.2; APJ ag: -3.9

What do the screens show for `CCOc1ccc(NC(=S)Nc2ccc(OCc3ccccc3)cc2)cc1`?
APJ antag: 7.6; EBI2 block: 58.1*; CCR6 antag: 13.7; CXCR6 block: -3.9; APJ ag: 4.9; EBI2 conf: 35.9; EBI2 ag: 0.2; bGal counter: -13.0

Results for CC(=O)N1CCN(c2nnc(-c3ccc(C)cc3)c3ccccc23)CC1 ?
APJ antag: 1.8; EBI2 block: 0.9; CCR6 antag: 9.0; CXCR6 block: -6.1; APJ ag: -0.3

How did Cc1ccc(S(=O)(=O)N2CCN(C(=O)/C=C/c3ccccc3)CC2)cc1C do in these assays?
APJ antag: 20.1; EBI2 block: 88.9*; CCR6 antag: 7.5; CXCR6 block: 0.2; APJ ag: 0.0; EBI2 conf: 76.2*; EBI2 ag: -1.2; bGal counter: -7.5

How did O=C(CSc1ccc2ccccc2n1)N1CCC(c2noc3ccc(F)cc23)CC1 do in these assays?
APJ antag: 1.3; EBI2 block: 38.0*; CCR6 antag: -2.3; CXCR6 block: -7.7; APJ ag: -3.2; EBI2 conf: 1.5; EBI2 ag: 1.8; bGal counter: 2.8

How did COc1cc2cc(C(=O)N3CCN(c4ccccc4OC)CC3)[nH]c2cc1OC do in these assays?
APJ antag: -3.3; EBI2 block: 5.8; CCR6 antag: 12.5; CXCR6 block: -2.9; APJ ag: -0.8

Results for S=c1[nH]nc(-c2cc(-c3ccccc3)n[nH]2)n1/N=C/c1c(Cl)cccc1Cl ?
APJ antag: -6.1; EBI2 block: 44.2*; CCR6 antag: 12.5; CXCR6 block: 4.8; APJ ag: -0.7; EBI2 conf: 65.1*; EBI2 ag: -0.8; bGal counter: -0.1

What do the screens show for `NC(=S)Nc1ncc(C(F)(F)F)cc1Cl`?
APJ antag: -13.6; EBI2 block: 2.9; CCR6 antag: -1.6; CXCR6 block: 0.5; APJ ag: -3.6

Results for O=C(OCCO)c1c(C2=CCCCC2)oc2c1C(OCCO)CCC2 (stereo unspecified) ?
EBI2 block: -8.4; CXCR6 block: -1.5

How did C[C@@H]1CCCCO[C@@H](CN(C)S(=O)(=O)c2ccc(Cl)cc2)[C@@H](C)CN([C@H](C)CO)C(=O)c2cc(N(C)C)ccc2O1 do in these assays?
EBI2 block: -9.2; CXCR6 block: -1.2

Results for CC(C)(C)c1nnc(N/N=C/c2ccc(Br)cc2)n(N)c1=O ?
APJ antag: -19.1; EBI2 block: 92.5*; CCR6 antag: -1.2; CXCR6 block: 1.4; APJ ag: 2.5; EBI2 conf: 80.0*; EBI2 ag: -0.1; bGal counter: -11.7

Results for COc1ccc(OC)c(C(=O)N2CCC(n3nccc3NC(=O)CC(C)C)CC2)c1 ?
APJ antag: 4.0; EBI2 block: 4.7; CCR6 antag: 7.4; CXCR6 block: -2.7; APJ ag: -1.5

How did COc1ccc(C)cc1NC(=O)CCCN1C(=O)CN(C)C1=O do in these assays?
APJ antag: -11.5; EBI2 block: 4.1; CCR6 antag: 8.7; CXCR6 block: -1.0; APJ ag: -3.6

How did CCOC(=O)N1CCN(C(=O)c2cc3cc(F)ccc3[nH]2)CC1 do in these assays?
APJ antag: -4.2; EBI2 block: 80.8*; CCR6 antag: 2.0; CXCR6 block: 2.3; APJ ag: 0.6; EBI2 conf: 53.4*; EBI2 ag: 0.0; bGal counter: -2.2

Bioassay records (PubChem)
